Experimental data: ChEMBL document CHEMBL4390679 (J Med Chem, 2019)
One block for each compound: values may come before it. Active and inactive are the calls of the source. No cut-off for these calls is given here. Starred links: 1 amine or outer side, 2 acyl side, 3 side chain; linkers in the order of their positions; H or OH if unused. Positions of bridges follow the written chain, without caps; N, C: chain ends. Non-standard residues stand in square brackets, D forms with d. Residues, ends and D or L forms follow the SMILES beside them. Abu(4-yl) = O=C([C@H](CC[*:3])N[*:1])[*:2]; N(4-F-Bzl)Gly = O=C(O)CNCc1ccc(F)cc1

Key:
Homo sapiens [1] = organism: Homo sapiens; experiment: Selectivity ratio of EC50 for recombinant human V1a receptor expressed in HEK293 cells to EC50 for recombinant human OTR expressed in HEK293 cells; type: cell-based
Summary of the method: (§1)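 Agonist response measured in HEK-293 cells stably expressing human OTR, V1aR or V1bR, loaded with 1 µM fura-2/AM for 30 min at 37 °C, washed in HEPES-buffered saline pH 7.4. F340/F380 ratio read every 3 s for 5 min at 37 °C, normalized to baseline and to maximal OT (OTR) or AVP (V1aR, V1bR) response; EC50 taken from these curves. n = 3, 20 cells per dish.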

[2] = target: T1, Oxytocin receptor (Homo sapiens) (UniProt P30559); experiment: Displacement of [3H]OT from recombinant human OTR expressed in HEK293 cell membranes assessed as dissociation rate constant for [3H]OT binding
T1 sequence (whole entry): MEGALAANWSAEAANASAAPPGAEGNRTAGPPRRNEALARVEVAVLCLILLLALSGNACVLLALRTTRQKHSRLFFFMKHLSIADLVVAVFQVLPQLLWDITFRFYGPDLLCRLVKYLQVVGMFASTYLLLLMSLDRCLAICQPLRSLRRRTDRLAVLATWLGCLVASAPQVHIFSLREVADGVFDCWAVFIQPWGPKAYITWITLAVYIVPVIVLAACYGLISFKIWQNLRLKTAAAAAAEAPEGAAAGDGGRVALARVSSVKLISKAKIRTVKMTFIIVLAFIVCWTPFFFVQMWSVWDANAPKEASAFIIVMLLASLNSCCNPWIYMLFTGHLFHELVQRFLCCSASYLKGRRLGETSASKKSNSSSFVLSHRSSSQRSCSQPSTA
Summary of the method: (§2)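 Membranes from HEK-293 cells stably expressing human OTR (5 µg/well) in 50 mM Tris, 10 mM MgCl2, 0.1% BSA, pH 7.4. [3H]OT added at 200 pM, 500 pM and 1 nM; bound and free separated by rapid filtration at multiple time points to build association curves. Kon and Koff fitted; t1/2 from Koff = ln2/t1/2. Two experiments, each in duplicate.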

[3] = target: T1, Oxytocin receptor (Homo sapiens); experiment: Displacement of [3H]OT from recombinant human OTR expressed in HEK293 cell membranes assessed as association rate constant for [3H]OT binding; summary of the method: as §2
[4] = Plasma concentration in Slc:ICR mouse at 100 ng/g, iv measured immediately by LC-MS/MS analysis; type: ADME, organism-based; conditions: in vivo
Summary of the method: (§3)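 Male ICR mice (30 g) were given 100 ng/g i.v. via the tail vein. Blood was taken by cardiac puncture immediately and at 5, 15 and 30 min; CSF was taken at 30 min or 12 h. Plasma was deproteinized with acetonitrile/methanol 1:1 containing [13C6,15N]OT internal standard and analysed by LC-MS/MS (C8 column, SRM).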

Mus musculus [5] = experiment: Cognition enhancing effect in CD38 knock out Slc:ICR mouse sire model of autism spectrum disorder assessed as latency time to retrieve pups by sires at 100 ng/ml, ip administered as single dose measured after 30 mins by parental retrieval test (reference value: 600 sec); type: functional
Homo sapiens [6] = organism: Homo sapiens; experiment: Selectivity ratio of EC50 for recombinant human V1b receptor expressed in HEK293 cells to EC50 for recombinant human OTR expressed in HEK293 cells; type: cell-based; summary of the method: as §1
[7] = Drug level in Slc:ICR mouse cerebrospinal fluid at 100 ng/g, iv measured after 12 hrs by LC-MS/MS analysis; type: ADME, organism-based; conditions: Slc:ICR, cerebrospinal fluid, 100 ng/g, read-out: Drug uptake; summary of the method: as §3
Oxytocin receptor [8] = target: T2, Oxytocin receptor (Homo sapiens, UniProt P30559); experiment: Displacement of [3H]OT from recombinant human OTR expressed in HEK293 cell membranes measured after 1 hr
T2 sequence (P30559 whole entry): T1 sequence (whole entry)

Mus musculus [9] = experiment: Cognition enhancing effect in CD38KOCC Slc:ICR mouse model of autism spectrum disorder assessed as increase in sucrose consumption over water at 100 ng/ml, ip administered as single dose measured after 24 hrs; type: functional, organism-based
Mus musculus [10] = experiment: Cognition enhancing effect in CD38 knock out Slc:ICR mouse sire model of autism spectrum disorder assessed as latency time to retrieve pups by sires at 100 ng/ml, ip administered as single dose measured after 24 hrs by parental retrieval test (reference value: 233 +/- 68 sec); type: functional
[11] = Half life in Slc:ICR mouse plasma during fast phase at 100 ng/g, iv measured for 15 mins by LC-MS/MS analysis; type: ADME, organism-based; summary of the method: as §3
[12] = Drug level in Slc:ICR mouse cerebrospinal fluid at 100 ng/g, iv measured after 30 mins by LC-MS/MS analysis; type: ADME, organism-based; conditions: Slc:ICR, cerebrospinal fluid, 100 ng/g, read-out: Drug uptake; summary of the method: as §3
Oxytocin receptor [13] = target: T2, Oxytocin receptor; experiment: Agonist activity at recombinant human OTR expressed in HEK293 cells assessed as increase in intracellular calcium level measured at 3 secs interval for 5 mins by fura-2/AM dye based micro spectrofluorometric method; type: functional, cell-based
Vasopressin V1b receptor = target: T3, Vasopressin V1b receptor (Homo sapiens, UniProt P47901); experiment: Agonist activity at recombinant human V1b receptor expressed in HEK293 cells assessed as increase in intracellular calcium level measured at 3 secs interval for 5 mins by fura-2/AM dye based micro spectrofluorometric method; type: cell-based
T3 sequence (P47901 whole entry): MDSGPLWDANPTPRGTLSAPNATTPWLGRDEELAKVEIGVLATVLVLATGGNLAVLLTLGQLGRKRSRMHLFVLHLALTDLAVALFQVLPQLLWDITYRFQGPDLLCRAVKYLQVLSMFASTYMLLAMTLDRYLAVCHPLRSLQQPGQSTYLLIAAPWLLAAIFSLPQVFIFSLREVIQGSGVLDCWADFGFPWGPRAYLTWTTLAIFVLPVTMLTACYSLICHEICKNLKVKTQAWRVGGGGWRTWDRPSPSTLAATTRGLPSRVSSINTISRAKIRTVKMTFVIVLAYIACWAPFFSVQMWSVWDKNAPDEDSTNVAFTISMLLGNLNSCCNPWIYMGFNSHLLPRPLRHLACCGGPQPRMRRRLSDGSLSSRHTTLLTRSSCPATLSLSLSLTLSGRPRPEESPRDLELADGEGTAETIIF

Vasopressin V1a receptor = Vasopressin V1a receptor (Homo sapiens, UniProt P37288); experiment: Agonist activity at recombinant human V1a receptor expressed in HEK293 cells assessed as increase in intracellular calcium level measured at 3 secs interval for 5 mins by fura-2/AM dye based micro spectrofluorometric method; type: cell-based
Mus musculus [14] = experiment: Antidepressant-like activity in CD38KOCC Slc:ICR mouse model of autism spectrum disorder assessed as immobility time at 100 ng/ml, ip administered as single dose for 30 mins prior to testing measured for last 4 mins of 6 mins test by tail suspension test (reference value: 74.2 +/- 2.9 sec); type: functional
Mus musculus [15] = experiment: Cognition enhancing effect in CD38 knock out Slc:ICR mouse sire model of autism spectrum disorder assessed as latency time to retrieve pups by sires at 100 ng/ml, ip administered as single dose measured after 12 hrs by parental retrieval test (reference value: 233 +/- 68 sec); type: functional
[16] = Half life in Slc:ICR mouse plasma during slow phase at 100 ng/g, iv measured for 15 to 60 mins by LC-MS/MS analysis; type: ADME, organism-based; summary of the method: as §3
Mus musculus [17] = experiment: Cognition enhancing effect in CD38 knock out Slc:ICR mouse sire model of autism spectrum disorder assessed as latency time to retrieve pups by sires at 100 ng/ml, ip administered as single dose measured after 5 hrs by parental retrieval test (reference value: 233 +/- 68 sec); type: functional
[18] = target: T1, Oxytocin receptor (Homo sapiens); experiment: Displacement of [3H]OT from recombinant human OTR expressed in HEK293 cell membranes assessed as dissociation half life for [3H]OT binding; summary of the method: as §2
Mus musculus [19] = experiment: Antidepressant-like activity in CD38KOCC Slc:ICR mouse model of autism spectrum disorder assessed as decrease in immobility time at 100 ng/ml, ip administered as single dose for 24 hrs prior to testing measured for last 4 mins of 6 mins test by tail suspension test
[20] = Stability in mouse plasma assessed as parent compound remaining at 50 ng/ml measured after 2 hrs by LC-MS/MS analysis; type: ADME, cell-free; conditions: read-out: Stability
Summary of the method: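 Pooled mouse plasma spiked to a final 50 ng/mL was incubated at 37 °C for 1–120 min, quenched with acetonitrile/methanol 1:1 plus internal standard, and analysed by LC-MS/MS. Percent of the initial concentration was calculated; 85–115% was taken as acceptable.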

Mus musculus [21] = experiment: Cognition enhancing effect in CD38KOCC Slc:ICR mouse model of autism spectrum disorder assessed as sucrose consumption over water at 100 ng/ml, ip administered as single dose measured after 60 mins relative to control (reference value: 0.46 +/- 0.04); type: functional

Vasopressin V1a receptor, sequence (P37288 whole entry): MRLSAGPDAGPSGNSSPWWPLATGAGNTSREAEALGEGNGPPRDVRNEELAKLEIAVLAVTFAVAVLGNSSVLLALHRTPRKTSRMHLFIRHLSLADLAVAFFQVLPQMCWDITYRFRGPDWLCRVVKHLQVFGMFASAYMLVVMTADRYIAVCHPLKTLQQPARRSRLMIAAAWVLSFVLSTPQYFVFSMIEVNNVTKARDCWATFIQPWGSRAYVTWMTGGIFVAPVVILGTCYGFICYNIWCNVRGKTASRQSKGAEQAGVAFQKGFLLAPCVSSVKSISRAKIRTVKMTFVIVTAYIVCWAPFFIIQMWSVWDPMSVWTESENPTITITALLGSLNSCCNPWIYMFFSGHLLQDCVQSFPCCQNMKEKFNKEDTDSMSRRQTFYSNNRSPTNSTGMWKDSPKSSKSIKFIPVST

- K [2]: 0.1 min⁻¹
- K [3]: 1.05 ×10⁸ /M/min
- Cp [4]: 118 ng/mL
- concentration at 12 h [7]: 0.38 ng/mL
- Ki (Oxytocin receptor [8]): 0.51 nM
- half-life [11]: 2.84 min
- concentration at 0.5 h [12]: 0.1 ng/mL
- EC50 (Oxytocin receptor [13]): 0.028 nM
- EC50 (Vasopressin V1b receptor): 0.5 nM
- EC50 (Vasopressin V1a receptor): 2.2 nM
- half-life [16]: 2.86 min
- T1/2 [18]: 6.38 min
- remaining at 2 h, 50 ng/ml [20]: 85 to 115%
SMILES: CC[C@H](C)[C@@H]1NC(=O)[C@H](Cc2ccc(O)cc2)NC(=O)[C@@H](N)CSSC[C@@H](C(=O)N(CC(=O)N[C@@H](CC(C)C)C(=O)NCC(N)=O)Cc2ccc(F)cc2)NC(=O)[C@H](CC(N)=O)NC(=O)[C@H](CCC(N)=O)NC1=O (H-CYIQNC[N(4-F-Bzl)Gly]LG-NH2; disulfide 1-6)
- Ratio EC50 (Homo sapiens [1]): 75.3
- Time (Mus musculus [5]): 297 s
- Ratio EC50 (Homo sapiens [6]): 17.5
- Activity (Mus musculus [9]): inactive
- Time (Mus musculus [10]): 413 s
- Time (Mus musculus [14]): 149.5 s
- Time (Mus musculus [15]): 155 s
- Time (Mus musculus [17]): 381 s
- Activity (Mus musculus [19]): inactive
- Ratio (Mus musculus [21]): 0.79

- Ki (Oxytocin receptor [8]): 0.9 nM
- EC50 (Oxytocin receptor [13]): 0.089 nM
- EC50 (Vasopressin V1b receptor): 0.8 nM
- EC50 (Vasopressin V1a receptor): 4 nM
SMILES: CC[C@H](C)[C@@H]1NC(=O)[C@H](Cc2ccc(O)cc2)NC(=O)[C@@H](N)CCSC[C@@H](C(=O)N(CC(=O)N[C@@H](CC(C)C)C(=O)NCC(N)=O)Cc2ccc(F)cc2)NC(=O)[C@H](CC(N)=O)NC(=O)[C@H](CCC(N)=O)NC1=O (H-[Abu(4-yl)]YIQNC[N(4-F-Bzl)Gly]LG-NH2; thioether 1-6)
- Ratio EC50 (Homo sapiens [1]): 45
- Ratio EC50 (Homo sapiens [6]): 9
